ChEMBL document CHEMBL2034934, “Isodesacetyluvaricin, an Annonaceous acetogenin, specifically inhibits gene expression of cyclooxygenase-2” (J Nat Prod, 2012)
The source made the active and inactive calls. The rule behind the calls is not given here.

Assays:
[1] = test system: A-431; test: Cytotoxicity against EGF-stimulated human A431 cells at 1 to 5 uM after 24 hrs by WST1 assay; assay type: cell-based; conditions: a-431, 24 h
Method in brief: (§1)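 A431 cells serum-starved 24 h, pretreated 30 min at 1 or 5 μM, then EGF 25 ng/mL for 24 h or 48 h. WST-1 reagent 5–10 min at 37 °C; absorbance 450 nm, reference 600 nm.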

[2] = test system: A-431; test: Cytotoxicity against EGF-stimulated human A431 cells at 1 to 5 uM after 48 hrs by WST1 assay; assay type: cell-based; conditions: a-431, 48 h; method in brief: as §1
[3] = test system: A-431; test: Antiinflammatory activity in human A431 cells assessed as inhibition of EGF-stimulated COX2 mRNA level pretreated for 30 mins before EGF challenge measured after 3 hrs by RT-PCR analysis; assay type: functional, cell-based
Method in brief: (§2)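 A431 cells serum-starved 24 h, pretreated 30 min at 0.1, 1 or 5 μM, then EGF 25 ng/mL for 3 h. Total RNA by Trizol, reverse-transcribed; COX-1 and COX-2 amplified by PCR (35 cycles: 94 °C 30 s, 58 °C 30 s, 72 °C 1 min). Products run on 2% agarose, ethidium bromide stained.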

[4] = test system: A-431; test: Antiinflammatory activity in human A431 cells assessed as inhibition of EGF-stimulated COX1 mRNA level pretreated for 30 mins before EGF challenge measured after 3 hrs by RT-PCR analysis; assay type: functional, cell-based; method in brief: as §2
[5] = test system: RAW264.7; test: Antiinflammatory activity in mouse RAW264.7 cells assessed as inhibition of LPS-stimulated COX2 expression pretreated for 30 mins before LPS challenge measured after 3 hrs by RT-PCR analysis; assay type: functional, cell-based
Method in brief: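 Raw 264.7 mouse macrophages serum-starved 24 h, pretreated 30 min at 0.1, 1 or 5 μM, then LPS 10 μg/mL for 3 h. Total RNA by Trizol; COX-2 mRNA by RT-PCR (35 cycles), read on agarose gel with ethidium bromide.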

[6] = test system: A-431; test: Antiinflammatory activity in human A431 cells assessed as reduction of EGF-stimulated COX2 promoter activity at 0.1 to 5 uM after 24 hrs by luciferase reporter gene assay; assay type: functional, cell-based
Method in brief: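 A431 cells transiently transfected (Lipofectamine 2000) with 0.5 μg COX-2 promoter luciferase plasmid pXC 918 for 24 h. Then treated with compound and stimulated with EGF. Dual-luciferase read-out normalised to lysate protein; means ± SEM, Student's t-test.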

[7] = test system: A-431; test: Antiinflammatory activity in human A431 cells assessed as reduction of EGF-stimulated COX2 protein expression pretreated with compound before EGF challenge measured by Western blotting analysis; assay type: functional, cell-based
Method in brief: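 A431 cells serum-starved, pretreated with compound, then EGF-stimulated. 40 μg lysate (RIPA) run on 12.5% SDS-PAGE, blotted to nitrocellulose. Probed 16 h at 4 °C with mouse anti-COX-2 (1:2000) and β-actin (1:20 000), anti-mouse IgG secondary, ECL detection.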

[8] = test system: A-431; test: Inhibition of CREB promoter activity in EGF-stimulated human A431 cells at 1 to 5 uM pretreated for 30 mins before EGF challenge measured after 3 hrs by luciferase reporter gene analysis; assay type: cell-based
Method in brief: (§3)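 A431 cells transiently transfected with 0.5 μg CRE-promoter plasmid pXC 80 (CREB) or NFAT-promoter luciferase plasmid. After 24 h, pretreated 30 min at 1 or 5 μM, then EGF 25 ng/mL for 3 h. Luciferase normalised to lysate protein.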

[9] = test system: A-431; test: Inhibition of NFAT promoter activity in EGF-stimulated human A431 cells at 1 to 5 uM pretreated for 30 mins before EGF challenge measured after 3 hrs by luciferase reporter gene analysis; assay type: cell-based; method in brief: as §3
[10] = test system: A-431; test: Antiinflammatory activity in human A431 cells assessed as decrease in thapsigargin-induced calcium influx at 1 uM pretreated for 30 mins before thapsigargin challenge measured by fluorescence analysis; assay type: functional, cell-based
Method in brief: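 A431 cells on glass coverslips (24 or 48 h), loaded with 1 μM Fluo-4 at 37 °C for 20 min in the dark. Store-operated influx evoked by 2 μM thapsigargin; Fluo-4 read by time-lapse videomicroscopy; 15–20 cells pooled.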

## CCCCCCCCCC[C@@H](O)[C@H]1CC[C@H]([C@H]2CC[C@H]([C@H](O)CCCCCCCCCCCCC3=C[C@H](C)OC3=O)O2)O1 [ISODESAACETYLUVARICIN]
[1]
  Activity: Non-toxic
[2]
  Activity: Non-toxic
[3]
  inhibition: Dose-dependent effect
[4]
  inhibition: inactive
[5]
  inhibition: Active
[6]
  Activity: Active
[7]
  Activity: Dose-dependent effect
[8]
  inhibition: Active
[9]
  inhibition: Active
[10]
  Activity: inactive
